Measured values of several laboratories.
Lines come from different studies, so protocols differ.
Target: Serine/threonine-protein kinase haspin (HASPIN, Homo sapiens, UniProt Q8TF76)
One construct used (Q8TF76 1-798): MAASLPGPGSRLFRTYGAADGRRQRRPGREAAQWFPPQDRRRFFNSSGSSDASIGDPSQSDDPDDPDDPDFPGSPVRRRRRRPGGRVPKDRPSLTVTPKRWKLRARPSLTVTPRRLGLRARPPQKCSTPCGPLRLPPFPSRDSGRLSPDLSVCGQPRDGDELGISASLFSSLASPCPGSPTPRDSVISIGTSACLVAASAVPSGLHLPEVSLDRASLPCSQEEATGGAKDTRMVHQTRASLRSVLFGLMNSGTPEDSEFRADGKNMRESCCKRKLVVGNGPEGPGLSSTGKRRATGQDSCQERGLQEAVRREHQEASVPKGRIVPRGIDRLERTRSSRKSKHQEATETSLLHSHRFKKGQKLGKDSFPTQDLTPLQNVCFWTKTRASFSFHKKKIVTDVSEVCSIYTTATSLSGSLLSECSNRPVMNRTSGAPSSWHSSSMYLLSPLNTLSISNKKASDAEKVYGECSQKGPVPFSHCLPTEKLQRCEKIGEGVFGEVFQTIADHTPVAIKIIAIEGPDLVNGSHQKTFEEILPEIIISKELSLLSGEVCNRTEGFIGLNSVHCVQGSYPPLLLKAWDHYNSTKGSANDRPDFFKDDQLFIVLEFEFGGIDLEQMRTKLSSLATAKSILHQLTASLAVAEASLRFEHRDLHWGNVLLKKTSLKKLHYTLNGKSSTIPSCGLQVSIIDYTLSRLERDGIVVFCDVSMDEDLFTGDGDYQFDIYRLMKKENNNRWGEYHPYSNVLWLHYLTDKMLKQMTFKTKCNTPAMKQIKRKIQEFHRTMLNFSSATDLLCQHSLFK

N[C@H]1CCN(c2nccc(-c3cnn4ncccc34)n2)C1 — remaining binding (binding; 1 µM): 0.4%
Nc1ncc2c(n1)-c1c([nH]c3ccc(C#CC4CC4)cc13)CCCC2 — remaining binding (binding; competition with immobilised ligand; 1 µM): 100%
CN(c1nccc(-c2cnn3ncccc23)n1)C1CC1 — remaining binding (binding; 1 µM): 18%
CCN1CCN(Cc2ccc(C(=O)Nc3ccc(C)c(Oc4ccc5c(c4)CC(=O)N5)c3)cc2C(F)(F)F)CC1 — remaining binding (binding; competition with immobilised ligand; 1 µM): 100%
C[C@H](c1ccnc(Nc2nc3ccc(-c4cc(N(C)C)ncn4)cc3[nH]2)c1)N1CCN(C(=O)CC(F)(F)F)CC1 — remaining binding (cell-free assay; competition with immobilised ligand; 0.1 µM): 100%
COc1ccnn2ncc(-c3ccnc(N(C)C)n3)c12 — remaining binding (binding; 1 µM): 1.8%
O=C(c1ccc(Nc2ncc(Cl)c(-c3ccc(Cl)s3)n2)cc1)N1CCC(N2CCCC2)CC1 — remaining binding (binding; competition with immobilised ligand; 1 µM): 39%
CS(=O)(=O)N1CCCC(NC(=O)[C@H](CCC2CCCCC2)NC(=O)c2ccc(CNc3ncnc4c3nnn4-c3ccccc3)cc2)C1 (stereo partly shown) — remaining binding (cell-free assay; competition with immobilised ligand; 0.1 µM): 100%
C[C@@H]1CCN(c2nccc(-c3cnn4ncccc34)n2)C1 — remaining binding (binding; 1 µM): 2%
CSc1cccnc1N1CCN(Cc2nc3ccccc3[nH]2)CC1 — remaining binding (cell-free assay; competition with immobilised ligand; 1 µM): 100%
FC(F)(F)Oc1cccc(-c2cnc3ccc(-c4ccncc4)nn23)c1 — remaining binding (binding; competition with immobilised ligand; 5 µM): 4.6%
CC1CCCN1c1nccc(-c2cnn3ncccc23)n1 (stereo not shown) — remaining binding (binding; 1 µM): 21%
CCC(=O)N[C@@H]1CC[C@H](C(=O)N(C)c2ccc(-c3nc4ccccc4o3)cc2)C1 — remaining binding (cell-free assay; competition with immobilised ligand; 1 µM): 100%
COc1cnc(Nc2cccc(S(N)(=O)=O)c2)nc1N1CCN(c2ccccc2)CC1 — remaining binding (binding; competition with immobilised ligand; 1 µM): 82%
O=C(Nc1c[nH]nc1C(=O)NC1CCNCC1)c1cc(F)cc(F)c1 — remaining binding (binding; competition with immobilised ligand; 1 µM): 96%
O=C1NC(c2ccccn2)Sc2ccccc21 (stereo not shown) — remaining binding (cell-free assay; competition with immobilised ligand; 1 µM): 100%
O=C(NCCCN1CCOCC1)c1ccc(Nc2nccc(-c3cc4ccccc4s3)n2)cc1 — remaining binding (binding; competition with immobilised ligand; 1 µM): 80%
CN(C)c1nccc(-c2cnn3ncccc23)n1 — remaining binding (binding; 1 µM): 1.5%
CC(=O)N1CCC(c2ccc(C(=O)NC3=NCCN3)cc2C(F)(F)F)CC1 — remaining binding (cell-free assay; competition with immobilised ligand; 1 µM): 78%
O=C(c1ccc(Nc2ncc(Cl)c(-c3cc4ccccc4s3)n2)cc1)N1CCC(N2CCCC2)CC1 — remaining binding (binding; competition with immobilised ligand; 1 µM): 67%
c1cnn2ncc(-c3ccnc(N4CCC45COC5)n3)c2c1 — remaining binding (binding; 1 µM): 0.6%
c1cncc(-c2cccc(Nc3nccc(NC4CCCCC4)n3)c2)c1 — remaining binding (binding; competition with immobilised ligand; 10 µM): 23%
